Measured values: paper PMC8126997 (ACS chemical biology, 2021)

What was measured:
[1] = system: wild type (WT) HIV-1 protease; settings: cited from earlier work
[2] = system: HTLV-1 Gag cleavage in SP cells (chronically infected with HTLV-1); test: SP cell protease inhibition treatment, Gag processing by anti-p24 immunoblot; assay type: cell-based; settings: 48 h; for Amount of full-length (FL) Gag and larger size cleavage intermediates (CI): SP cell lysates and supernatants, 50 µM or 100 µM; for FL Gag band percentage (mean ± SEM), cell lysate: SP cell lysate, DMSO 2.0 ± 1.0%; for FL Gag band percentage (mean ± SEM), cell lysate / FL Gag band percentage (mean ± SEM), viral particles produced from SP cells: n=3; for FL Gag band percentage (mean ± SEM), viral particles produced from SP cells: particles in cell culture supernatant
How it was run: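 SP cells kept in RPMI with 20% FC3 serum, 1% penicillin-streptomycin and human IL-2 (10 U/ml). Medium exchanged for medium containing 50 or 100 µM test compound, or 0.01% v/v DMSO control, for 48 h at 37 °C and 5% CO2. Supernatant was 0.22 µm-filtered and pelleted over an 8% Optiprep cushion, with pellet lysed in RIPA buffer. Lysates and pellets were immunoblotted with anti-p24. FL Gag was quantified as % of lane bands, reported as mean ± SEM (n=3), and compared with DMSO by one-tailed t-test.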

[3] = target: HTLV-1 protease (Human T-cell leukemia virus type I, UniProt Q82134, L40I); settings: relative to UM6

Structure (SMILES)	Potency against wild type (WT) HIV-1 protease [1]	Amount of full-length (FL) Gag and larger size cleavage intermediates (CI) [2]	Fold better inhibition of HTLV-1 protease than UM6 [3]	FL Gag band percentage (mean ± SEM), cell lysate ([2]; 50 µM inhibitor)	FL Gag band percentage (mean ± SEM), cell lysate ([2]; 100 µM inhibitor)	FL Gag band percentage (mean ± SEM), viral particles produced from SP cells ([2]; 50 µM inhibitor)	FL Gag band percentage (mean ± SEM), viral particles produced from SP cells ([2]; 100 µM inhibitor)
CC(C)CN(C[C@@H](O)[C@H](Cc1ccccc1)NC(=O)O[C@H]1CO[C@H]2OCC[C@H]21)S(=O)(=O)c1ccc(N)cc1 [DRV, darunavir, reference compound]	low-picomolar	increased					
CCOP(=O)(COc1ccc(C[C@H](NC(=O)O[C@H]2CO[C@H]3OCC[C@H]32)[C@H](O)CN(CC(CC)CC)S(=O)(=O)c2ccc(N)cc2)cc1)OCC [PU6]		increased	4 fold	32.4 ± 15.5%	41.0 ± 13.7%	5.8 ± 2.8%	12.9 ± 3.1%
